The species named for data set [1] is Rattus norvegicus. Description: Volume of distribution, steady state in rat. The note with it: in vivo. The data set is classed as ADME, organism-based. The method, boiled down:
(§1)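 Unanesthetized male Sprague-Dawley rats (150-250 g, n = 2-5) received 153Gd-labeled chelate via tail vein catheter at 0.1 mmol/kg. Plasma was separated from heparinized blood and Gd was measured by ICP. Concentration-time data were fitted biexponentially. Elimination half-life = 0.693/β and Vd = dose/B. AUC 0-30 min was computed per animal by the trapezoidal rule. Values are mean ± 1 SD.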

The species entered for data set [2] is Rattus norvegicus. Briefly: Percent of biliary excretion measured in 24 hr in rat. In kind it is ADME, organism-based, Bile. To be noted: in vivo. The method, boiled down: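 Rats were dosed i.v. at 0.1 mmol/kg with 153Gd-labeled chelate (male Sprague-Dawley, 150-250 g) and housed in metabolic cages to collect urine and feces. They were sacrificed at 24 h. Tissues and excreta were gamma counted, and % injected dose = sample CPM / injected CPM × 100.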

The species entered for data set [3] is Rattus norvegicus. Briefly: Elimination of half-life in rat. In kind it is ADME, organism-based. To be noted: in vivo. The method, boiled down:
as §1

Data set [4] can be described thus: Relaxivity, measured in phosphate buffer saline (PBS). In kind it is ADME. Summed up:
(§2)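 T1 was read at 20 MHz (0.47 T) and 37 °C, in triplicate, with recycle delay 5× T1. Five sequential additions of 1–10 mM chelate were titrated into PBS (10 mM phosphate, 150 mM NaCl, pH 7.4) or into 4.5% HSA (fraction V) in PBS. r1 was taken from the titration.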

The nature of data set [5]: Area under plasma 1/T1 versus time curve, 0-30 min. The data set is classed as ADME, cell-free. Further details: concentration or dose not given beside the values. Summed up:
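Male Sprague-Dawley rats (150-250 g, n = 2-5, unanesthetized) were given 0.1 mmol/kg 153Gd chelate i.v. by tail vein catheter. Plasma water T1 was measured on a Minispec in triplicate, and plasma Δ1/T1 was followed over time. AUC 0-30 min was calculated per animal by the trapezoidal rule. Values are mean ± 1 SD.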

The nature of data set [6]: Area under concentration versus time curve, 0-30 min. The arrangement: time < 0.5 hr. The data set is classed as ADME. To be noted: 0.5 h. The method, boiled down: as §1
Data set [7] addresses T1, Albumin (Homo sapiens, UniProt P02768). Briefly: Observed relaxivity bound to human serum albumin (4.5%). The method, boiled down:
as §2

The target in data set [8] is T1, Albumin. Description: Percentage of compound (0.1 mM) bound to human serum albumin (4.5%). The note with it: 100 µM. Summed up: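 Ultrafiltration, in duplicate. 153Gd-labeled chelate was added to 4.5% HSA to 0.1 mM total Gd. An aliquot was counted, and 400 μL was centrifuged through a 5000 NMWL filter at room temperature (22 ± 1 °C). The unbound fraction came from filtrate counts.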

Usually Vdss stands for a proportionality between amount in the body and measured concentration, not a real space.

T1 sequence (P02768 whole entry): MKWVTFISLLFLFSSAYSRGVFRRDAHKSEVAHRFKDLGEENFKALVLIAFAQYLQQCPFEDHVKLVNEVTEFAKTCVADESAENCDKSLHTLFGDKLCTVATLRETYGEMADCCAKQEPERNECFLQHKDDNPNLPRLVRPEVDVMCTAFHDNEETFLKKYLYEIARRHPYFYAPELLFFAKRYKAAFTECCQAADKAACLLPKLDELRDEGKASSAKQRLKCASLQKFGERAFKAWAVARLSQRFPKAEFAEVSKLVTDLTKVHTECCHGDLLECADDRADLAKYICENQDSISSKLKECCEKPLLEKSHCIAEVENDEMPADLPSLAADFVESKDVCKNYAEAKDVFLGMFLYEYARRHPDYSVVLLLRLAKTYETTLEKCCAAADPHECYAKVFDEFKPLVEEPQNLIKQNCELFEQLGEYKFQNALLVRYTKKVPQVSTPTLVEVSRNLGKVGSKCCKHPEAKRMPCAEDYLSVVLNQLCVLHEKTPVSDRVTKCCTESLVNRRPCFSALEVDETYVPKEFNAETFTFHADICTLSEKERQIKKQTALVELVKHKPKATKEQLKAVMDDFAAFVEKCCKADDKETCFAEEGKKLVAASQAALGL

“Bis-[N-methyl-D-glucamine]-{(2-((2-naphthyl)methyl)-diethylenetriaminepentaacetato)(aquo)-gadolinium (III)}” yielded a volume of distribution (Vdss) in the data set filed under Rattus norvegicus [1] of 0.44 L/kg. Besides, the Excretion in the data set filed under Rattus norvegicus [2] came to 64.3%. Besides, the T1/2 beta in the data set filed under Rattus norvegicus [3] is recorded as 6.8 min. The substance also showed a Relaxivity in data set [4] of 5.5 mM⁻¹ s⁻¹. In data set [5], this substance came in with an AUC 1/T1 of 40.1 s-1 min. The substance also registered an AUC conc in data set [6] of 43 µM·h. On Albumin [7], this substance showed an Observed relaxivity of 16.3 mM⁻¹ s⁻¹. The substance also had a Bound on Albumin [8] of 30%.

“Trisodium-{(2-(R)-[(4,4-diphenylcyclohexyl)phosphonooxymethyl]diethylenetriaminepentaacetato)(aquo)-gadolinium (III)}”: in the data set filed under Rattus norvegicus [1], the Vdss worked out at 0.24 L/kg. In the data set filed under Rattus norvegicus [2], this substance registered an Excretion of 15.8%. Further, the T1/2 beta in the data set listed under Rattus norvegicus [3] stood at 23.1 min. This substance came in with a Relaxivity in data set [4] of 6.6 mM⁻¹ s⁻¹. In addition, the AUC 1/T1 in data set [5] was 285 s-1 min. The same substance came in with an AUC conc in data set [6] of 156 µM·h. The substance also registered an Observed relaxivity at Albumin [7] of 42 mM⁻¹ s⁻¹. Further, the Bound at Albumin [8] was 88%.

The substance “Tris-[N-methyl-D-glucamine]-{(2-(R)-[octylphosphonooxymethyl]diethylenetriaminepentaacetato)(aquo)-gadolinium (III)}” had a Vdss in the data set filed under Rattus norvegicus [1] of 0.31 L/kg. Besides, the Excretion in the data set listed under Rattus norvegicus [2] is reported as 17.7%. In the data set listed under Rattus norvegicus [3], this substance gave a T1/2 beta of 14.3 min. The same substance registered a Relaxivity in data set [4] of 6.1 mM⁻¹ s⁻¹. The AUC 1/T1 in data set [5] came out at 150 s-1 min. In data set [6], this substance yielded an AUC conc of 99.3 µM·h. The substance further had a Bound at Albumin [8] of 54%.

“DIETHYLENETRIAMINEPENTAACETATO AQUO GADOLINIUM (III)” yielded a Vdss in the data set filed under Rattus norvegicus [1] of 0.28 L/kg. The same substance displayed an Excretion in the data set filed under Rattus norvegicus [2] of 6.3%. In the data set listed under Rattus norvegicus [3], this substance registered a T1/2 beta of 15.4 min. The Relaxivity in data set [4] was 4.6 mM⁻¹ s⁻¹. Also, in data set [5], the AUC 1/T1 stood at 46.4 s-1 min. The same substance registered an AUC conc in data set [6] of 104 µM·h. Moreover, at Albumin [7], the Observed relaxivity is 4.6 mM⁻¹ s⁻¹. Further, the Bound at Albumin [8] came to 0%.

As to “Bis-[N-methyl-D-glucamine]-{(2-(octyldiethylenetriamine)diethylenetriaminepentaacetato)(aquo)-gadolinium (III)}”, the Vdss in the data set filed under Rattus norvegicus [1] was 0.62 L/kg. In the data set filed under Rattus norvegicus [2], the Excretion was determined as 66.9%. This substance also had a T1/2 beta in the data set listed under Rattus norvegicus [3] of 6.2 min. For the same substance, in data set [4], the Relaxivity was 5.9 mM⁻¹ s⁻¹. The AUC 1/T1 in data set [5] is 69.7 s-1 min. This substance also gave an AUC conc in data set [6] of 51 µM·h. The same substance displayed an Observed relaxivity at Albumin [7] of 20.7 mM⁻¹ s⁻¹. Also, at Albumin [8], the Bound was 44%.

For “Tris-[N-methyl-D-glucamine]-{(2-(R)-[(2-(1-naphthyl)-ethyl)phosphonooxymethyl]diethylenetriaminepentaacetato)(aquo)-gadolinium (III)}”, in the data set listed under Rattus norvegicus [1], the Vdss came to 0.32 L/kg. In the data set listed under Rattus norvegicus [2], this substance gave an Excretion of 17%. In addition, in the data set listed under Rattus norvegicus [3], the T1/2 beta turned out to be 14.3 min. In data set [4], this substance had a Relaxivity of 6 mM⁻¹ s⁻¹. For the same substance, the AUC 1/T1 in data set [5] is 94.2 s-1 min. The substance further registered an AUC conc in data set [6] of 92.8 µM·h. The substance also gave an Observed relaxivity at Albumin [7] of 19.5 mM⁻¹ s⁻¹. Also, the Bound at Albumin [8] was determined as 40%.
